Measurements reported in ChEMBL document CHEMBL5058577, “EUbOPEN Chemogenomics Library 2 (Multiplex)” (2022).

System: U2OS
Experiment: Multiplex assay against U2OS
Type: toxicity, cell-based
Conditions: human
Method in brief: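 Hoechst33342, BioTracker Green Microtubule Cytoskeleton Dye, MitoTracker Red and Annexin V Alexa Fluor 680 were added to live cells at seeding, and imaging on a CQ1 microscope at 37°C and 5% CO2 followed compound addition. Gating by CellPathfinder machine learning separated cells into Hoechst high-intensity objects or normal cells, then normal cells into healthy, pyknosed or fragmented nuclei, then pyknosed cells into mitotic or apoptotic. Per cents of healthy-nucleus cells are reported for the tubulin, mitochondrial-mass and membrane-permeability phenotypes.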

[1] = 12 h, 1 µM, compound concentration 1 uM, replicate 1
[2] = 12 h, 1 µM, compound concentration 1 uM, replicate 2
[3] = 12 h, 10 µM, compound concentration 10 uM, replicate 1
[4] = 12 h, 10 µM, compound concentration 10 uM, replicate 2
[5] = 24 h, 1 µM, compound concentration 1 uM, replicate 1
[6] = 24 h, 1 µM, compound concentration 1 uM, replicate 2
[7] = 24 h, 10 µM, compound concentration 10 uM, replicate 1
[8] = 24 h, 10 µM, compound concentration 10 uM, replicate 2
[9] = 48 h, 1 µM, compound concentration 1 uM, replicate 1
[10] = 48 h, 1 µM, compound concentration 1 uM, replicate 2
[11] = 48 h, 10 µM, compound concentration 10 uM, replicate 1
[12] = 48 h, 10 µM, compound concentration 10 uM, replicate 2

Q: For `Cc1cnc(-c2cc(N3CCN(C(=O)CCS(C)(=O)=O)CC3)ncc2Cl)c(C)c1`, which “Population Apoptotic (%)” value [1] is on record?
A: Its value is 86%.

Q: What about the “Population Fragmented Nuclei (%)” value [1] of the same compound?
A: The value was 37%.

Q: What about the “Population Healthy Nuclei (%)” value [1] of the same compound?
A: Its value is 54%.

Q: What about the “Population Hoechst High Intensity Objects (%)” value [1] of the same compound?
A: The value was 2%.

Q: What about the “Population Membrane Permeable-Phenotype (%)” value [1] of the same compound?
A: The value was 10%.

Q: What about the “Population Mitochondria Different-Phenotype (%)” value [1] of the same compound?
A: Its value is 1%.

Q: And the “Population Mitotic Cells (%)” value [1]?
A: Its value is 13%.

Q: And the “Population Normal (%)” value [1]?
A: Its value is 97%.

Q: And the “Population Pyknosed Nuclei (%)” value [1]?
A: The value was 8%.

Q: What about the “Population Tubulin-Different-Phenotype (%)” value [1] of the same compound?
A: Its value is 2%.

Q: And the “Total Cell Count” value [1]?
A: The value was 183.

Q: What about the “Population Apoptotic (%)” value [2] of the same compound?
A: The value was 100%.

Q: What about the “Population Fragmented Nuclei (%)” value [2] of the same compound?
A: The value was 18%.

Q: What about the “Population Healthy Nuclei (%)” value [2] of the same compound?
A: The value was 73%.

Q: And the “Population Hoechst High Intensity Objects (%)” value [2]?
A: The value was 1%.

Q: And the “Population Mitochondria Different-Phenotype (%)” value [2]?
A: The value was 7%.

Q: What about the “Population Mitotic Cells (%)” value [2] of the same compound?
A: The value was 0%.

Q: What about the “Population Normal (%)” value [2] of the same compound?
A: Its value is 98%.

Q: What about the “Population Tubulin-Different-Phenotype (%)” value [2] of the same compound?
A: The value was 7%.

Q: What about the “Total Cell Count” value [2] of the same compound?
A: The value was 111.

Q: And the “Population Apoptotic (%)” value [3]?
A: Its value is 85%.

Q: What about the “Population Fragmented Nuclei (%)” value [3] of the same compound?
A: The value was 24%.

Q: And the “Population Healthy Nuclei (%)” value [3]?
A: Its value is 67%.

Q: What about the “Population Hoechst High Intensity Objects (%)” value [3] of the same compound?
A: The value was 1%.

Q: What about the “Population Membrane Permeable-Phenotype (%)” value [3] of the same compound?
A: The value was 4%.

Q: And the “Population Mitochondria Different-Phenotype (%)” value [3]?
A: The value was 3%.

Q: And the “Population Mitotic Cells (%)” value [3]?
A: The value was 14%.

Q: And the “Population Normal (%)” value [3]?
A: Its value is 98%.

Q: What about the “Population Pyknosed Nuclei (%)” value [3] of the same compound?
A: The value was 8%.

Q: What about the “Population Tubulin-Different-Phenotype (%)” value [3] of the same compound?
A: The value was 1%.

Q: And the “Total Cell Count” value [3]?
A: The value was 258.

Q: What about the “Population Apoptotic (%)” value [4] of the same compound?
A: The value was 75%.

Q: What about the “Population Fragmented Nuclei (%)” value [4] of the same compound?
A: The value was 17%.

Q: What about the “Population Healthy Nuclei (%)” value [4] of the same compound?
A: Its value is 73%.

Q: What about the “Population Membrane Permeable-Phenotype (%)” value [4] of the same compound?
A: The value was 20%.

Q: What about the “Population Mitochondria Different-Phenotype (%)” value [4] of the same compound?
A: Its value is 7%.

Q: And the “Population Mitotic Cells (%)” value [4]?
A: The value was 25%.

Q: And the “Population Pyknosed Nuclei (%)” value [4]?
A: Its value is 9%.

Q: And the “Population Tubulin-Different-Phenotype (%)” value [4]?
A: Its value is 15%.

Q: What about the “Total Cell Count” value [4] of the same compound?
A: The value was 88.

Q: What about the “Population Apoptotic (%)” value [5] of the same compound?
A: The value was 80%.

Q: And the “Population Fragmented Nuclei (%)” value [5]?
A: Its value is 30%.

Q: What about the “Population Healthy Nuclei (%)” value [5] of the same compound?
A: Its value is 62%.

Q: And the “Population Hoechst High Intensity Objects (%)” value [5]?
A: Its value is 2%.

Q: And the “Population Membrane Permeable-Phenotype (%)” value [5]?
A: The value was 5%.

Q: What about the “Population Mitochondria Different-Phenotype (%)” value [5] of the same compound?
A: Its value is 3%.

Q: What about the “Population Mitotic Cells (%)” value [5] of the same compound?
A: The value was 20%.

Q: What about the “Population Normal (%)” value [5] of the same compound?
A: The value was 97%.

Q: What about the “Population Pyknosed Nuclei (%)” value [5] of the same compound?
A: Its value is 6%.

Q: And the “Population Tubulin-Different-Phenotype (%)” value [5]?
A: Its value is 2%.

Q: And the “Total Cell Count” value [5]?
A: The value was 220.

Q: What about the “Population Apoptotic (%)” value [6] of the same compound?
A: Its value is 90%.

Q: What about the “Population Fragmented Nuclei (%)” value [6] of the same compound?
A: The value was 17%.

Q: What about the “Population Healthy Nuclei (%)” value [6] of the same compound?
A: The value was 75%.

Q: What about the “Population Membrane Permeable-Phenotype (%)” value [6] of the same compound?
A: Its value is 8%.

Q: What about the “Population Mitochondria Different-Phenotype (%)” value [6] of the same compound?
A: Its value is 5%.

Q: And the “Population Mitotic Cells (%)” value [6]?
A: The value was 10%.

Q: And the “Population Pyknosed Nuclei (%)” value [6]?
A: The value was 7%.

Q: And the “Population Tubulin-Different-Phenotype (%)” value [6]?
A: The value was 8%.

Q: And the “Total Cell Count” value [6]?
A: Its value is 136.

Q: And the “Population Apoptotic (%)” value [7]?
A: The value was 80%.

Q: And the “Population Fragmented Nuclei (%)” value [7]?
A: Its value is 20%.

Q: And the “Population Healthy Nuclei (%)” value [7]?
A: The value was 74%.

Q: And the “Population Hoechst High Intensity Objects (%)” value [7]?
A: The value was 2%.

Q: What about the “Population Membrane Permeable-Phenotype (%)” value [7] of the same compound?
A: Its value is 4%.

Q: What about the “Population Mitochondria Different-Phenotype (%)” value [7] of the same compound?
A: The value was 2%.

Q: What about the “Population Mitotic Cells (%)” value [7] of the same compound?
A: The value was 20%.

Q: And the “Population Normal (%)” value [7]?
A: The value was 97%.

Q: What about the “Population Pyknosed Nuclei (%)” value [7] of the same compound?
A: Its value is 4%.

Q: What about the “Population Tubulin-Different-Phenotype (%)” value [7] of the same compound?
A: The value was 0%.

Q: What about the “Total Cell Count” value [7] of the same compound?
A: The value was 309.

Q: What about the “Population Apoptotic (%)” value [8] of the same compound?
A: The value was 85%.

Q: And the “Population Fragmented Nuclei (%)” value [8]?
A: Its value is 21%.

Q: And the “Population Healthy Nuclei (%)” value [8]?
A: Its value is 64%.

Q: What about the “Population Hoechst High Intensity Objects (%)” value [8] of the same compound?
A: The value was 0%.

Q: What about the “Population Membrane Permeable-Phenotype (%)” value [8] of the same compound?
A: The value was 18%.

Q: What about the “Population Mitochondria Different-Phenotype (%)” value [8] of the same compound?
A: Its value is 1%.

Q: And the “Population Mitotic Cells (%)” value [8]?
A: The value was 14%.

Q: And the “Population Normal (%)” value [8]?
A: Its value is 99%.

Q: And the “Population Pyknosed Nuclei (%)” value [8]?
A: Its value is 13%.

Q: What about the “Population Tubulin-Different-Phenotype (%)” value [8] of the same compound?
A: Its value is 7%.

Q: And the “Total Cell Count” value [8]?
A: The value was 103.

Q: What about the “Population Apoptotic (%)” value [9] of the same compound?
A: The value was 78%.

Q: What about the “Population Fragmented Nuclei (%)” value [9] of the same compound?
A: Its value is 29%.

Q: And the “Population Healthy Nuclei (%)” value [9]?
A: Its value is 63%.

Q: What about the “Population Hoechst High Intensity Objects (%)” value [9] of the same compound?
A: The value was 0%.

Q: What about the “Population Membrane Permeable-Phenotype (%)” value [9] of the same compound?
A: The value was 3%.

Q: And the “Population Mitochondria Different-Phenotype (%)” value [9]?
A: The value was 2%.

Q: And the “Population Mitotic Cells (%)” value [9]?
A: The value was 21%.

Q: What about the “Population Normal (%)” value [9] of the same compound?
A: Its value is 99%.

Q: What about the “Population Pyknosed Nuclei (%)” value [9] of the same compound?
A: The value was 7%.

Q: And the “Population Tubulin-Different-Phenotype (%)” value [9]?
A: The value was 1%.

Q: And the “Total Cell Count” value [9]?
A: Its value is 325.

Q: And the “Population Apoptotic (%)” value [10]?
A: Its value is 95%.

Q: What about the “Population Fragmented Nuclei (%)” value [10] of the same compound?
A: Its value is 15%.

Q: And the “Population Healthy Nuclei (%)” value [10]?
A: Its value is 73%.

Q: And the “Population Hoechst High Intensity Objects (%)” value [10]?
A: Its value is 1%.

Q: What about the “Population Membrane Permeable-Phenotype (%)” value [10] of the same compound?
A: The value was 4%.

Q: What about the “Population Mitochondria Different-Phenotype (%)” value [10] of the same compound?
A: Its value is 5%.

Q: And the “Population Mitotic Cells (%)” value [10]?
A: Its value is 5%.

Q: And the “Population Normal (%)” value [10]?
A: Its value is 98%.

Q: What about the “Population Pyknosed Nuclei (%)” value [10] of the same compound?
A: The value was 10%.

Q: What about the “Population Tubulin-Different-Phenotype (%)” value [10] of the same compound?
A: Its value is 3%.

Q: What about the “Total Cell Count” value [10] of the same compound?
A: The value was 184.

Q: And the “Population Apoptotic (%)” value [11]?
A: Its value is 94%.

Q: What about the “Population Fragmented Nuclei (%)” value [11] of the same compound?
A: Its value is 11%.

Q: What about the “Population Healthy Nuclei (%)” value [11] of the same compound?
A: Its value is 80%.

Q: What about the “Population Hoechst High Intensity Objects (%)” value [11] of the same compound?
A: Its value is 1%.

Q: What about the “Population Membrane Permeable-Phenotype (%)” value [11] of the same compound?
A: Its value is 4%.

Q: What about the “Population Mitochondria Different-Phenotype (%)” value [11] of the same compound?
A: The value was 2%.

Q: And the “Population Mitotic Cells (%)” value [11]?
A: Its value is 5%.

Q: What about the “Population Normal (%)” value [11] of the same compound?
A: The value was 98%.

Q: What about the “Population Pyknosed Nuclei (%)” value [11] of the same compound?
A: Its value is 7%.

Q: And the “Population Tubulin-Different-Phenotype (%)” value [11]?
A: The value was 2%.

Q: And the “Total Cell Count” value [11]?
A: Its value is 485.

Q: What about the “Population Apoptotic (%)” value [12] of the same compound?
A: Its value is 100%.

Q: What about the “Population Fragmented Nuclei (%)” value [12] of the same compound?
A: Its value is 22%.

Q: And the “Population Healthy Nuclei (%)” value [12]?
A: The value was 71%.

Q: What about the “Population Hoechst High Intensity Objects (%)” value [12] of the same compound?
A: Its value is 3%.

Q: What about the “Population Membrane Permeable-Phenotype (%)” value [12] of the same compound?
A: The value was 13%.

Q: And the “Population Mitochondria Different-Phenotype (%)” value [12]?
A: The value was 7%.

Q: What about the “Population Mitotic Cells (%)” value [12] of the same compound?
A: The value was 0%.

Q: What about the “Population Normal (%)” value [12] of the same compound?
A: Its value is 96%.

Q: And the “Population Pyknosed Nuclei (%)” value [12]?
A: Its value is 5%.

Q: And the “Population Tubulin-Different-Phenotype (%)” value [12]?
A: The value was 7%.

Q: What about the “Total Cell Count” value [12] of the same compound?
A: Its value is 141.
